The species named for assay [1] is Rattus norvegicus. Put plainly: Inhibition of rat intestine alpha-glucosidase using maltose as substrate after 10 mins by spectrometric analysis relative to acarbose. Set-up: concentration or dose not given beside the values. The gist of the method: (§1)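 Enzyme and sample were preincubated at 37 °C for 10 min. Then 0.1 mol L-1 maltose was added and incubated 10 min at room temperature. The reaction was stopped and OD read at 490 nm. Blank (no enzyme, no sample) and negative (no sample) controls were run alongside.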

In assay [2] the target is T1, Peroxisome proliferator-activated receptor (Homo sapiens, UniProt P37231+Q07869+Q03181).
T1 sequence (P37231 whole entry): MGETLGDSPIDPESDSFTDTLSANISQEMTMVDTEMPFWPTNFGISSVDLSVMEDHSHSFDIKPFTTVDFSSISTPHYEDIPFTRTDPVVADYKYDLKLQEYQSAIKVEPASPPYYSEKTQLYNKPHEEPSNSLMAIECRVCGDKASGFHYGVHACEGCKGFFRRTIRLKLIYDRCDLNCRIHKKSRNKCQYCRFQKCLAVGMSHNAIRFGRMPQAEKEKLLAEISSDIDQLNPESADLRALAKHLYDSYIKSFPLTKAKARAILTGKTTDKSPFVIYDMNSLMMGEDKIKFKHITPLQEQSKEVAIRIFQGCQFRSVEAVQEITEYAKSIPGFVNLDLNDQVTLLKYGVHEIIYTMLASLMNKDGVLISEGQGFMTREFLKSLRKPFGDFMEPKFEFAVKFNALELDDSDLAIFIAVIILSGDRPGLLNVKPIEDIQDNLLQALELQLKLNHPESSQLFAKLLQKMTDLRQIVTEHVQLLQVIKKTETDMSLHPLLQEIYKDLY
T1 sequence (Q07869 whole entry): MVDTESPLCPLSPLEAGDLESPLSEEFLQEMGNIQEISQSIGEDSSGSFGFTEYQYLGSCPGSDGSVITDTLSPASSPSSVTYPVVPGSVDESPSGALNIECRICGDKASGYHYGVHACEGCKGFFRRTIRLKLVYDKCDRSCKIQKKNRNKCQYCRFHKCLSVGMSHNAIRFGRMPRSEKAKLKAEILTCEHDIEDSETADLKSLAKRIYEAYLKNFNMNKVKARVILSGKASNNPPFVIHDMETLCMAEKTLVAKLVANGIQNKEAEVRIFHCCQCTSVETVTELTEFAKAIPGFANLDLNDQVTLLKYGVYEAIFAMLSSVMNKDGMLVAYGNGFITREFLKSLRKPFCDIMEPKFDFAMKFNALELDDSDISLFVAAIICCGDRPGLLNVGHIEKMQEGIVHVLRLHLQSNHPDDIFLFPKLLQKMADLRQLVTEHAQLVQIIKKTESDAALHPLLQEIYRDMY
T1 sequence (Q03181 whole entry): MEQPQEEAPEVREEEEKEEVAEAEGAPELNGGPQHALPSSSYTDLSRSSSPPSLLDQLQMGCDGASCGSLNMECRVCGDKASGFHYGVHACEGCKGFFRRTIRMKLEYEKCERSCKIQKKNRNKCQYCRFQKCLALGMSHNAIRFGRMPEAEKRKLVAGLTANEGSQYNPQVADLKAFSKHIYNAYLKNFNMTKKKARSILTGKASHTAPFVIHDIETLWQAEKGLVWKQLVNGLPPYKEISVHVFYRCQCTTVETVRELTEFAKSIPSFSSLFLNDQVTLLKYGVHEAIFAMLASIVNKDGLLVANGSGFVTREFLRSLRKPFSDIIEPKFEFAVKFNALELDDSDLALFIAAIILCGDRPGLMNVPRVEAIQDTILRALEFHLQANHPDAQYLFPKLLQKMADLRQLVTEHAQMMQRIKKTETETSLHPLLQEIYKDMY
Kind of assay: Activation of PPAR in human HepG2 cells after 24 hrs by luciferase reporter gene assay. It counts as cell-based.

Assay [3] is described as follows: Inhibition of rat intestine alpha-glucosidase using maltose as substrate after 10 mins by spectrometric analysis. The gist of the method:
as §1

In assay [4] the target is Peroxisome proliferator-activated receptor (Homo sapiens) (UniProt P37231+Q07869+Q03181). Put plainly: Activation of PPAR in human HepG2 cells at 10 ug/ml after 24 hrs by luciferase reporter gene assay relative to rosiglitazone. It counts as cell-based. The gist of the method: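 HepG2 cells in low-glucose DMEM with 100 U mL-1 streptomycin/penicillin, plated at 1.5 × 10⁴ per well a day before transfection. At 70% confluence they were co-transfected with pPPRE-Luc (firefly) and phRL-TK (renilla). After 24 h the medium was replaced with sample-containing medium, with rosiglitazone as positive control. Dual firefly/renilla luciferase was read after a further 24 h; untransfected cells served as blank.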

Values after ≈ are worked out from the molar mass of the structure shown.

With `COc1ccc2cc(CCC(=O)CC(Nc3ccc(S(N)(=O)=O)cc3)c3ccc(O)cc3)ccc2c1` (configuration not stated), in assay [1], the inhibition (as a rule, the drop in the measured response relative to a control, in per cent) was determined as 52.8%. For the same molecule, in assay [2], the EC50 (commonly the midpoint of the concentration-response curve) came to 5.56 µg/mL (≈ 11 µM). Also, in assay [3], the concentration for half-maximal inhibition (IC50) (commonly the concentration needed to halve the response being measured) came to 4.14 µg/mL (≈ 8.2 µM). For the same molecule, the Activity in assay [4] was 73.4%.
For `COc1ccc2cc(CCC(=O)CC(Nc3ccc(S(N)(=O)=O)cc3)c3ccc(Br)cc3)ccc2c1` (configuration not stated), the inhibition in assay [1] was 79.7%. For the same molecule, the concentration giving a half-maximal response (EC50) in assay [2] amounted to 8.21 µg/mL (≈ 14.5 µM). This molecule also had an IC50 in assay [3] of 2.92 µg/mL (≈ 5.15 µM). Moreover, the Activity in assay [4] is 67.3%.
The matching figures for `COc1ccc2cc(CCC(=O)CC(Nc3ccc(S(N)(=O)=O)cc3)c3ccc(Cl)cc3)ccc2c1` (configuration not stated): 66.3%, 6.74 µg/mL (≈ 12.9 µM), 4.07 µg/mL (≈ 7.78 µM) and 71.9%.
